This note sets out measurements from ChEMBL document CHEMBL1125391, “Syntheses and thymidylate synthase inhibitory activity of the poly-gamma-glutamyl conjugates of N-[5-[N-(3,4-dihydro-2-methyl-4-oxoquinazolin-6-ylmethyl)-N-methylamino ]-2-thenoyl]-L-glutamic acid (ICI D1694) and other quinazoline antifolates” (J Med Chem, 1992).

Assay [1] has as its target Thymidylate synthase (Mus musculus) (UniProt P07607). The assay is described as follows: Compound was evaluated for fold increase in Thymidylate synthase (TS) inhibition. Type of assay: functional.
The target of assay [2] is T1, Thymidylate synthase (Mus musculus, UniProt P07607). The assay is described as follows: Inhibition of thymidylate synthase, partially purified from L1210 mouse leukemia cells overexpressing TS. Type of assay: cell-free. The following applies: read-out: Ki app. A digest of the protocol: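 Enzyme partially purified from L1210 mouse leukemia cells that overproduce TS through TS gene amplification. Assayed by the previously described method with (±)-5,10-methylenetetrahydrofolic acid at 200 μM. Apparent Ki was calculated with the Goldstein equation for tight-binding inhibitors.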

Assay [3] deals with T1, Thymidylate synthase. The assay is described as follows: Compound was evaluated for inhibition of thymidylate synthase, partially purified from L1210 mouse leukemia cells that overproduce thymidylate synthase due to amplification of TS gene. Conditions: read-out: Ki app.

T1 sequence (P07607 whole entry): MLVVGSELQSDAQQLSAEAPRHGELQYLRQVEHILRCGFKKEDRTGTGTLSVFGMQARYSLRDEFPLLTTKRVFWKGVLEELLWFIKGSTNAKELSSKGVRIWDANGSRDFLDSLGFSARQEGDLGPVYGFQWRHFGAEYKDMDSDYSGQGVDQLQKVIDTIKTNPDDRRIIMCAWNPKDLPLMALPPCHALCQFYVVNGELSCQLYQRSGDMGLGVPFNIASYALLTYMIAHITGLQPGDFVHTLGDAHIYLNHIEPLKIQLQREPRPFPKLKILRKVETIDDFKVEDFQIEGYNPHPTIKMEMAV
Thymidylate synthase (Mus musculus), sequence (P07607 whole entry, looked up): as the sequence (P07607 whole entry) above

In assay [1], `Cc1nc(O)c2cc(CN(C)c3ccc(C(=O)N[C@@H](CCC(=O)N[C@@H](CCC(=O)N[C@@H](CCC(=O)N[C@@H](CCC(=O)N[C@@H](CCC(=O)N[C@@H](CCC(=O)O)C(=O)O)C(=O)O)C(=O)O)C(=O)O)C(=O)O)C(=O)O)s3)ccc2n1` came in with a Fold increase of 112.
`Cc1nc2ccc(CN(C)c3ccc(C(=O)N[C@@H](CCC(=O)N[C@@H](CCC(=O)N[C@@H](CCC(=O)N[C@@H](CCC(=O)N[C@@H](CCC(=O)N[C@@H](CCC(=O)O)C(=O)O)C(=O)O)C(=O)O)C(=O)O)C(=O)O)C(=O)O)s3)cc2c(=O)[nH]1`: the Ki in assay [2] was 3.7 nM.
As to `C#CCN(Cc1ccc2nc(C)[nH]c(=O)c2c1)c1ccc(C(=O)N[C@@H](CCC(=O)O)C(=O)O)c(F)c1`, the Ki in assay [2] was 10.4 nM.
In assay [1], `Cc1nc(O)c2cc(CN(C)c3ccc(C(=O)N[C@@H](CCC(=O)N[C@@H](CCC(=O)N[C@@H](CCC(=O)N[C@@H](CCC(=O)N[C@@H](CCC(=O)O)C(=O)O)C(=O)O)C(=O)O)C(=O)O)C(=O)O)s3)ccc2n1` registered a Fold increase of 110.
On the same count and under the same terms, as for `Cc1nc(O)c2cc(CN(C)c3ccc(C(=O)N[C@@H](CCC(=O)N[C@@H](CCC(=O)N[C@@H](CCC(=O)O)C(=O)O)C(=O)O)C(=O)O)s3)ccc2n1`, the figure is 56.
For `Cc1nc2ccc(CN(C)c3ccc(C(=O)N[C@@H](CCC(=O)N[C@@H](CCC(=O)O)C(=O)O)C(=O)O)s3)cc2c(=O)[nH]1`, the Ki in assay [2] amounted to 24 nM.
As for `C#CCN(Cc1ccc2nc(C)cc(Cl)c2c1)c1ccc(C(=O)N[C@@H](CCC(=O)N[C@@H](CCC(=O)N[C@@H](CCC(=O)O)C(=O)O)C(=O)O)C(=O)O)c(F)c1`, in assay [1], the Fold increase was found to be 64. Also, the Ki in assay [2] is 1 nM.
For the molecule `C#CCN(Cc1ccc2nc(C)cc(Cl)c2c1)c1ccc(C(=O)N[C@@H](CCC(=O)O)C(=O)O)c(F)c1`, in assay [2], the Ki was 63.7 nM.
With `Cc1nc(O)c2cc(CN(C)c3ccc(C(=O)N[C@@H](CCC(=O)N[C@@H](CCC(=O)O)C(=O)O)C(=O)O)s3)ccc2n1`, the Fold increase in assay [1] came to 17.
Take `Cc1nc2ccc(CN(C)c3ccc(C(=O)N[C@@H](CCC(=O)N[C@@H](CCC(=O)N[C@@H](CCC(=O)N[C@@H](CCC(=O)N[C@@H](CCC(=O)O)C(=O)O)C(=O)O)C(=O)O)C(=O)O)C(=O)O)s3)cc2c(=O)[nH]1`: the Ki in assay [2] was 3.79 nM.
`Cc1nc2ccc(CN(C)c3ccc(C(=O)N[C@@H](CCC(=O)N[C@@H](CCC(=O)N[C@@H](CCC(=O)O)C(=O)O)C(=O)O)C(=O)O)s3)cc2c(=O)[nH]1`: the Ki in assay [2] stood at 7.52 nM.
With `Cc1nc2ccc(CN(C)c3ccc(C(=O)N[C@@H](CCC(=O)O)C(=O)O)s3)cc2c(=O)[nH]1` [RALTITREXED], in assay [3], the Ki came to 418 nM.
Regarding `C#CCN(Cc1ccc2nc(C)nc(O)c2c1)c1ccc(C(=O)N[C@@H](CCC(=O)N[C@@H](CCC(=O)O)C(=O)O)C(=O)O)c(F)c1`, in assay [1], the Fold increase turned out to be 18. Moreover, the Ki in assay [2] turned out to be 0.59 nM.
For the molecule `Cc1nc(O)c2cc(CN(C)c3ccc(C(=O)N[C@@H](CCC(=O)N[C@@H](CCC(=O)N[C@@H](CCC(=O)N[C@@H](CCC(=O)O)C(=O)O)C(=O)O)C(=O)O)C(=O)O)s3)ccc2n1`, the Fold increase in assay [1] amounted to 89. For the same molecule, the Ki in assay [2] came to 4.69 nM.
